The test system of experiment [1] is Hepatitis C virus. Put plainly: Inhibition of hepatitis C virus RNA replication in a subgenomic replicon cell line. It counts as functional, organism-based, Hepacivirus hominis. In short, it runs like this: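 HCV subgenomic replicon cells exposed to compound for 48 h; relative HCV replicon RNA then measured by luciferase reporter assay.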
For experiment [2], the system named is Hepatitis C virus. Put plainly: Cytotoxicity concentration to inhibit hepatitis C virus RNA replication in a subgenomic replicon cell line. It is filed as functional, Hepacivirus hominis. Summed up: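 MTS assay run on samples set up in parallel with the HCV subgenomic replicon cultures.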
(In antiviral work, replicon cells carry a viral genome segment that copies itself.)

The structures appear in SMILES notation.

On to `CNCCN(C)c1ncnc2c1ncn2C1O[C@H](CO)[C@@H](O)[C@@]1(C)O` (stereo not given in full), for which a half-maximal response in the experiment with Hepatitis C virus [1] (EC50) required 200 µM. Further, the CC50 (usually the concentration that lowers cell viability or growth by half) in the experiment with Hepatitis C virus [2] came to 300 µM.

In the case of `C[C@]1(O)C(n2cnc3c(N4CCOCC4)ncnc32)O[C@H](CO)[C@H]1O` (stereo not given in full), the EC50 (commonly the midpoint of the concentration-response curve) with Hepatitis C virus [1] turned out to be 100 µM. In the experiment with Hepatitis C virus [2], this compound yielded a CC50 of 300 µM.

On to `CCNc1ncnc2c1ncn2C1O[C@H](CO)[C@@H](O)[C@@]1(C)O` (stereo not given in full), for which, in the experiment on Hepatitis C virus [1], the EC50 is 8 µM. Moreover, the CC50 in the experiment on Hepatitis C virus [2] is 300 µM.

In the experiment with Hepatitis C virus [1], `C[C@]1(O)C(n2cnc3c(C(=N)NO)ncnc32)O[C@H](CO)[C@H]1O` (stereo not given in full) returned an EC50 of 100 µM. This compound had a CC50 with Hepatitis C virus [2] of 300 µM.

In turn, `COC(=N)c1ncnc2c1ncn2C1O[C@H](CO)[C@@H](O)[C@@]1(C)O` (stereo not given in full) registered an EC50 with Hepatitis C virus [1] of 120 µM. In addition, in the experiment on Hepatitis C virus [2], it took 300 µM to reach half-maximal cytotoxicity (CC50).

Turning to `C[C@]1(O)C(n2cnc3c(NOCCO)ncnc32)O[C@H](CO)[C@H]1O` (stereo not given in full), a half-maximal response in the experiment on Hepatitis C virus [1] (EC50) required 80 µM. This compound returned a CC50 with Hepatitis C virus [2] of 300 µM.

`C[C@]1(O)C(n2cnc3c(NCCN)ncnc32)O[C@H](CO)[C@H]1O` (stereo not given in full): in the experiment with Hepatitis C virus [1], the response was half-maximal at 25 µM (EC50). In the experiment on Hepatitis C virus [2], this compound had a CC50 of 300 µM.

In the case of `CC1(C)OCC(CNc2ncnc3c2ncn3C2O[C@H](CO)[C@@H](O)[C@@]2(C)O)O1` (stereo not given in full), the EC50 in the experiment on Hepatitis C virus [1] is 300 µM. This compound yielded a CC50 in the experiment with Hepatitis C virus [2] of 300 µM.

`CC(C)NC(=O)N(O)c1ncnc2c1ncn2C1O[C@H](CO)[C@@H](O)[C@@]1(C)O` (stereo not given in full) registered an EC50 in the experiment with Hepatitis C virus [1] of 6 µM. In addition, the midpoint of cytotoxicity in the experiment on Hepatitis C virus [2], the CC50, lay at 300 µM.

The compound `CCOc1ccccc1CNc1ncnc2c1ncn2C1O[C@H](CO)[C@@H](O)[C@@]1(C)O` (stereo not given in full) gave an EC50 with Hepatitis C virus [1] of 50 µM. The same compound returned a CC50 in the experiment on Hepatitis C virus [2] of 250 µM.

The compound `CCC(=O)N(O)c1ncnc2c1ncn2C1O[C@H](CO)[C@@H](O)[C@@]1(C)O` (stereo not given in full) yielded an EC50 in the experiment on Hepatitis C virus [1] of 3.3 µM. The CC50 in the experiment with Hepatitis C virus [2] is 300 µM.

Turning to `COc1ncnc2c1ncn2C1O[C@H](COP(=O)(OCCSC(=O)C(C)(C)C)OCCSC(=O)C(C)(C)C)[C@@H](O)[C@@]1(C)O` (stereo not given in full), in the experiment with Hepatitis C virus [1], the EC50 was found to be 0.1 µM. Also, in the experiment on Hepatitis C virus [2], the CC50 amounted to 300 µM.

Consider `C[C@]1(O)C(n2cnc3c(NCC4CCCO4)ncnc32)O[C@H](CO)[C@H]1O` (stereo not given in full), for which, in the experiment with Hepatitis C virus [1], the EC50 was 300 µM. The compound further registered a CC50 in the experiment on Hepatitis C virus [2] of 300 µM.

In the case of `C[C@]1(O)C(n2cnc3c(NO)ncnc32)O[C@H](CO)[C@H]1O` (stereo not given in full), the response in the experiment with Hepatitis C virus [1] was half-maximal at 1.8 µM (EC50). This compound also registered a CC50 in the experiment on Hepatitis C virus [2] of 300 µM.

On to `CCNC(=O)N(OC)c1ncnc2c1ncn2C1O[C@H](CO)[C@@H](O)[C@@]1(C)O` (stereo not given in full), for which, in the experiment with Hepatitis C virus [1], a half-maximal effect (EC50) was put at 80 µM. In the experiment with Hepatitis C virus [2], this compound yielded a CC50 of 300 µM.

`CONc1ncnc2c1ncn2C1O[C@H](CO)[C@@H](O)[C@@]1(C)O` (stereo not given in full): the midpoint of the response in the experiment on Hepatitis C virus [1], the EC50, lay at 4 µM. For the same compound, the CC50 in the experiment on Hepatitis C virus [2] was 300 µM.

`C[C@]1(O)C(n2cnc3c(N(O)C(=O)Nc4ccccc4)ncnc32)O[C@H](CO)[C@H]1O` (stereo not given in full): in the experiment with Hepatitis C virus [1], it took 1.8 µM to reach a half-maximal effect (EC50). This compound also showed a 50% cytotoxic concentration (CC50) in the experiment on Hepatitis C virus [2] of 300 µM.

For the compound `CCONc1ncnc2c1ncn2C1O[C@H](CO)[C@@H](O)[C@@]1(C)O` (stereo not given in full), the EC50 with Hepatitis C virus [1] amounted to 30 µM. The compound further displayed a CC50 in the experiment with Hepatitis C virus [2] of 300 µM.

Consider `CSc1ncnc2c1ncn2C1O[C@H](CO)[C@@H](O)[C@@]1(C)O` (stereo not given in full), for which a half-maximal effect with Hepatitis C virus [1] (EC50) was put at 11 µM. The CC50 in the experiment with Hepatitis C virus [2] is 300 µM.

Consider `C[C@]1(O)C(n2cnc3c(-c4ccco4)ncnc32)O[C@H](CO)[C@H]1O` (stereo not given in full), for which, in the experiment with Hepatitis C virus [1], the EC50 stood at 275 µM. Also, in the experiment on Hepatitis C virus [2], it took 300 µM to reach half-maximal cytotoxicity (CC50).

In turn, `CN(C)c1ncnc2c1ncn2C1O[C@H](CO)[C@@H](O)[C@@]1(C)O` (stereo not given in full) came in with an EC50 in the experiment on Hepatitis C virus [1] of 9 µM. The CC50 in the experiment with Hepatitis C virus [2] amounted to 300 µM.

Regarding `C[C@]1(O)C(n2cnc3c(N4CCCS4)ncnc32)O[C@H](CO)[C@H]1O` (stereo not given in full), the EC50 in the experiment on Hepatitis C virus [1] came to 15 µM. Further, the CC50 in the experiment with Hepatitis C virus [2] is 200 µM.

Consider `C[C@]1(O)C(n2cnc3c(NCCC(N)=O)ncnc32)O[C@H](CO)[C@H]1O` (stereo not given in full), for which the EC50 in the experiment with Hepatitis C virus [1] stood at 150 µM. This compound yielded a CC50 in the experiment with Hepatitis C virus [2] of 300 µM.

In the case of `C[C@]1(O)C(n2cnc3c2NCN=C3N(CCO)CCO)O[C@H](CO)[C@H]1O` (stereo not given in full), in the experiment on Hepatitis C virus [1], the EC50 turned out to be 20 µM. In the experiment on Hepatitis C virus [2], this compound showed a CC50 of 300 µM.

`CC(CNC1=NCNc2c1ncn2C1O[C@H](CO)[C@@H](O)[C@@]1(C)O)c1ccccc1` (stereo not given in full) yielded an EC50 in the experiment on Hepatitis C virus [1] of 25 µM. Besides, the CC50 in the experiment with Hepatitis C virus [2] was determined as 300 µM.

As for `C[C@]1(O)C(n2cnc3c2NCN=C3NCCO)O[C@H](CO)[C@H]1O` (stereo not given in full), the EC50 in the experiment on Hepatitis C virus [1] came out at 60 µM. Moreover, in the experiment with Hepatitis C virus [2], the CC50 was 300 µM.

The compound `CN(O)c1ncnc2c1ncn2C1O[C@H](CO)[C@@H](O)[C@@]1(C)O` (stereo not given in full) yielded an EC50 with Hepatitis C virus [1] of 4 µM. The CC50 in the experiment with Hepatitis C virus [2] came out at 300 µM.

`CON(C)c1ncnc2c1ncn2C1O[C@H](CO)[C@@H](O)[C@@]1(C)O` (stereo not given in full) yielded an EC50 in the experiment on Hepatitis C virus [1] of 33 µM. In the experiment on Hepatitis C virus [2], the midpoint of cytotoxicity, the CC50, lay at 300 µM.

For the compound `CSc1cccc(Nc2ncnc3c2ncn3C2O[C@H](CO)[C@@H](O)[C@@]2(C)O)c1` (stereo not given in full), the EC50 in the experiment on Hepatitis C virus [1] was 300 µM. The CC50 in the experiment on Hepatitis C virus [2] amounted to 300 µM.

Turning to `C[C@]1(O)C(n2cnc3c(C(=N)N)ncnc32)O[C@H](CO)[C@H]1O` (stereo not given in full), in the experiment on Hepatitis C virus [1], the response was half-maximal at 100 µM (EC50). Half-maximal cytotoxicity with Hepatitis C virus [2] (CC50) was put at 300 µM.

As to `C[C@]1(O)C(n2cnc3c(N(O)C(=O)OCc4ccccc4)ncnc32)O[C@H](CO)[C@H]1O` (stereo not given in full), the EC50 in the experiment on Hepatitis C virus [1] turned out to be 20 µM. Also, the CC50 in the experiment on Hepatitis C virus [2] stood at 300 µM.

In the case of `CCNC(=O)Nc1ncnc2c1ncn2C1O[C@H](CO)[C@@H](O)[C@@]1(C)O` (stereo not given in full), the EC50 in the experiment on Hepatitis C virus [1] turned out to be 80 µM. The compound also displayed a CC50 with Hepatitis C virus [2] of 300 µM.

For the compound `C[C@]1(O)C(n2cnc3c(-c4ccsc4)ncnc32)O[C@H](CO)[C@H]1O` (stereo not given in full), the midpoint of the response in the experiment with Hepatitis C virus [1], the EC50, lay at 300 µM. The midpoint of cytotoxicity in the experiment on Hepatitis C virus [2], the CC50, lay at 300 µM.

`CNc1ncnc2c1ncn2C1O[C@H](CO)[C@@H](O)[C@@]1(C)O` (stereo not given in full) yielded an EC50 with Hepatitis C virus [1] of 1 µM. In the experiment on Hepatitis C virus [2], the CC50 is 300 µM.

For `COC(=O)N(O)c1ncnc2c1ncn2C1O[C@H](CO)[C@@H](O)[C@@]1(C)O` (stereo not given in full), the midpoint of the response in the experiment with Hepatitis C virus [1], the EC50, lay at 3 µM. The CC50 with Hepatitis C virus [2] was 250 µM.

The compound `CCOc1ncnc2c1ncn2C1O[C@H](CO)[C@@H](O)[C@@]1(C)O` (stereo not given in full) yielded an EC50 in the experiment on Hepatitis C virus [1] of 13 µM. In the experiment with Hepatitis C virus [2], this compound gave a CC50 of 300 µM.

`C[C@]1(O)C(n2cnc3c(O)ncnc32)O[C@H](CO)[C@H]1O` (stereo not given in full) yielded an EC50 in the experiment on Hepatitis C virus [1] of 8 µM. In the experiment on Hepatitis C virus [2], this compound returned a CC50 of 300 µM.

`CCOc1ncnc2c1ncn2C1O[C@H](COP(=O)(OCCSC(C)=O)OCCSC(C)=O)[C@@H](O)[C@@]1(C)O` (stereo not given in full) came in with an EC50 with Hepatitis C virus [1] of 0.08 µM. For the same compound, half-maximal cytotoxicity in the experiment on Hepatitis C virus [2] (CC50) was put at 300 µM.

In the experiment with Hepatitis C virus [1], `C[C@]1(O)C(n2cnc3c2NCN=C3NOCCO)O[C@H](CO)[C@H]1O` (stereo not given in full) came in with an EC50 of 80 µM. The CC50 with Hepatitis C virus [2] is 300 µM.

`C[C@]1(O)C(n2cnc3c(C(=N)S)ncnc32)O[C@H](CO)[C@H]1O` (stereo not given in full): the EC50 in the experiment with Hepatitis C virus [1] came to 120 µM. The compound further had a CC50 with Hepatitis C virus [2] of 300 µM.

The compound `COc1ncnc2c1ncn2C1O[C@H](CO)[C@@H](O)[C@@]1(C)O` (stereo not given in full) showed an EC50 in the experiment with Hepatitis C virus [1] of 9 µM. Besides, it took 300 µM to reach half-maximal cytotoxicity with Hepatitis C virus [2] (CC50).

In the experiment with Hepatitis C virus [1], `CCNC(=O)N(O)c1ncnc2c1ncn2C1O[C@H](CO)[C@@H](O)[C@@]1(C)O` (stereo not given in full) showed an EC50 of 2.2 µM. The compound further showed a CC50 in the experiment with Hepatitis C virus [2] of 200 µM.

In the experiment with Hepatitis C virus [1], `CCNC(=O)N(O)C1=NCNc2c1ncn2C1O[C@H](CO)[C@@H](O)[C@@]1(C)O` (stereo not given in full) registered an EC50 of 200 µM. Besides, the CC50 in the experiment with Hepatitis C virus [2] came out at 300 µM.

`C[C@]1(O)C(n2cnc3c(-c4cccs4)ncnc32)O[C@H](CO)[C@H]1O` (stereo not given in full) returned an EC50 with Hepatitis C virus [1] of 80 µM. The midpoint of cytotoxicity in the experiment with Hepatitis C virus [2], the CC50, lay at 200 µM.

The compound `C[C@@]1(O)[C@H](O)[C@@H](CO)O[C@H]1n1cnc2c(N)ncnc21` showed an EC50 in the experiment with Hepatitis C virus [1] of 0.3 µM. In addition, it took 300 µM to reach half-maximal cytotoxicity with Hepatitis C virus [2] (CC50).

The record behind these values is ChEMBL document CHEMBL1144291, “Synthesis of 9-(2-beta-C-methyl-beta-d-ribofuranosyl)-6-substituted purine derivatives as inhibitors of HCV RNA replication” (Bioorg Med Chem Lett, 2005).
